Results from ChEMBL document CHEMBL4007411, “Design, Synthesis, and Biological Evaluation of Coupled Bioactive Scaffolds as Potential Anticancer Agents for Dual Targeting of Dihydrofolate Reductase and Thioredoxin Reductase” (J Med Chem, 2017).
Activity calls are given as the source filed them. The calls are words filed in the database; no cut-off is given here.

Tests used:
[1] = biological target: T1, Thioredoxin reductase 1, cytoplasmic (Rattus norvegicus, UniProt O89049); assay: Inhibition of […] thioredoxin reductase after 30 mins by DTNB reduction assay; details: read-out: IC50
T1 sequence (O89049 whole entry): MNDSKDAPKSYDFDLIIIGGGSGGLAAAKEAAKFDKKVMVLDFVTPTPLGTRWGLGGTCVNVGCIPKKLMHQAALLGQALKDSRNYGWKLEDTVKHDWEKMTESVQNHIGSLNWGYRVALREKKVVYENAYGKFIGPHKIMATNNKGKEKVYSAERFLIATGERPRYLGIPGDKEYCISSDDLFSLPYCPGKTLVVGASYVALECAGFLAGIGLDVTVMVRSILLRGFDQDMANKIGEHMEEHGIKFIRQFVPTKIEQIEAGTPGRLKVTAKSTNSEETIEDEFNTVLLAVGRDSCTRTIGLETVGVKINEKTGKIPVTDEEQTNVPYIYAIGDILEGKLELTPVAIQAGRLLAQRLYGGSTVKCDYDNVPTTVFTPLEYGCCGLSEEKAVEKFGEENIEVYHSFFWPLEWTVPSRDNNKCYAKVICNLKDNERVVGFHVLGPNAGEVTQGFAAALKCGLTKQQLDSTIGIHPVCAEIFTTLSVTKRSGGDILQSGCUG
Method in brief: (§1)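 Rat liver TrxR at 2.1 units/ml preincubated with a range of test concentrations and 200 µM NADPH in 50 mM Tris-HCl, 1 mM EDTA, pH 7.5, at room temperature for 30 or 60 min. Equal volume of buffer with 5 mM DTNB and 200 µM NADPH then added. A412 followed over 2 min. Activity as % of vehicle Vmax; IC50 from log concentration plot.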

[2] = biological target: T2, Thioredoxin reductase 1, cytoplasmic (Homo sapiens) (UniProt Q16881); assay: Inhibition of thioredoxin reductase in human HCT116 cell lysate using thioredoxin as substrate at 40 to 70 uM after 16 hrs by end point insulin assay method
T2 sequence (whole entry): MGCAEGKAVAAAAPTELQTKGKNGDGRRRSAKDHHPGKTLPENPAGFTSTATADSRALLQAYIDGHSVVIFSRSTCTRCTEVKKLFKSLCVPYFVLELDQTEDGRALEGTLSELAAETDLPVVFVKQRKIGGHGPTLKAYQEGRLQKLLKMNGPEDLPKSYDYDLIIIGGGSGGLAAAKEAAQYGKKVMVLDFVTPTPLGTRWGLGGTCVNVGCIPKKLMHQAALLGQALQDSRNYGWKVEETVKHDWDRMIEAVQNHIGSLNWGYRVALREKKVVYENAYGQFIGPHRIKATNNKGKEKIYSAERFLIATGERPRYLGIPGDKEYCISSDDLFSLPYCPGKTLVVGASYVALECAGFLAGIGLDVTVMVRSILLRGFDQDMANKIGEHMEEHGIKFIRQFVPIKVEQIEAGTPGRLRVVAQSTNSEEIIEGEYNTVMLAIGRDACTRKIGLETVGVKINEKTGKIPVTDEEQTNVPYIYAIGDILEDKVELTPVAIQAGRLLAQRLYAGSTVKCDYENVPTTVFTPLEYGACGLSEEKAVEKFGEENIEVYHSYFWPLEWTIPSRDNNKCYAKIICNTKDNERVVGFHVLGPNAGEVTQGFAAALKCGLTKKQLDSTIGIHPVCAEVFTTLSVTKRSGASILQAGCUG
Method in brief: (§2)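 HCT116 cells treated 16 h at 0.001 to 1 µM or 40 to 70 µM, then lysed. Stopped with 1 mM DTNB and 240 µM NADPH in 6 M guanidine HCl and Tris pH 8.0, read at A412. Given as % of DMSO-treated cells. Mean of three experiments.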

[3] = biological target: T1, Thioredoxin reductase 1, cytoplasmic; assay: Inhibition of […] thioredoxin reductase after 60 mins by DTNB reduction assay; details: read-out: IC50; method in brief: as §1
[4] = biological target: T3, Dihydrofolate reductase (Homo sapiens) (UniProt P00374); details: 0.0001 to 1 uM
T3 sequence (whole entry): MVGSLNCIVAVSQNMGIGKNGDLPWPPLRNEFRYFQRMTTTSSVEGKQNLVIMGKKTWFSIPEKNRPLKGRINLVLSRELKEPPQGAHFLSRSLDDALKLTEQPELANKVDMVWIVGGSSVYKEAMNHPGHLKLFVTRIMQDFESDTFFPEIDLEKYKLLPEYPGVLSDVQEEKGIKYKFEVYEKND

[5] = biological target: T2, Thioredoxin reductase 1, cytoplasmic (Homo sapiens); assay: Inhibition of thioredoxin reductase in human HCT116 cell lysate using thioredoxin as substrate at 0.001 to 1 uM after 16 hrs by end point insulin assay method
[6] = biological target: T3, Dihydrofolate reductase (Homo sapiens); assay: Inhibition of DHFR in human HCT116 cell lysate assessed as reduction in conversion of DHF to THF after 16 hrs
Method in brief: (§3)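 HCT116 cells treated 16 h at 0.001 to 1 µM or 40 to 70 µM, then lysed. 400 µg lysate protein in PBS with 50 µM DHF and 200 µM NADPH, with matching controls containing 1 µM methotrexate. A340 decrease followed over 15 min at room temperature. MTX-sensitive rate given as % of DMSO-treated cells. Mean of three independent experiments.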

HCT-116 [7] = assay: Upregulation of DHFR protein levels in human HCT116 cell lysate at 40 to 70 uM after 16 hrs by Western blot analysis; assay type: functional, cell-based
Method in brief: (§4)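 HCT116 plated at 1.5 x 10^6 per 100 mm plate, grown 48 h, then treated 16 h at 40 to 70 µM. Adherent and floating cells pooled and lysed in Triton X-100 buffer with protease inhibitors. Lysates cleared and protein measured by Bradford. Equal protein run on SDS-PAGE and blotted. DHFR or TrxR detected by ECL, β-actin antibody also used. Three independent experiments.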

MCF7 = assay: Antiproliferative activity against human MCF7 cells after 72 hrs by MTT assay; assay type: functional; details: MCF7, 72 h
Method in brief: (§5)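 Cells kept in RPMI 1640 with 10% FBS, penicillin and streptomycin at 37°C and 5% CO2. Seeded at 1.0 x 10^4/well and left to adhere overnight. Serial dilutions made in medium from DMSO stocks. MTT at 400 µg/ml final for 4 h, read at T0 and after 72 h. Formazan dissolved in DMSO:glycine pH 10.5, A550. GI50 and LC50 interpolated from absorbance versus log concentration.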

HCT-116 [8] = assay: Antiproliferative activity against human HCT116 cells after 72 hrs by MTT assay; assay type: functional; details: HCT-116, 72 h; method in brief: as §5
[9] = biological target: T3, Dihydrofolate reductase (Homo sapiens); assay: Inhibition of DHFR in human HCT116 cell lysate assessed as reduction in conversion of DHF to THF at 40 to 70 uM after 16 hrs; method in brief: as §3
HCT-116 [10] = assay: Effect on thioredoxin reductase protein levels in human HCT116 cell lysate at 40 to 70 uM after 16 hrs by Western blot analysis; assay type: cell-based; details: hct-116, 16 h; method in brief: as §4
Dihydrofolate reductase = biological target: T4, Dihydrofolate reductase (Homo sapiens, UniProt P00374); assay: Inhibition of recombinant human DHFR assessed as reduction in conversion of DHF to THF measured every 30 secs for 6 mins by UV-Vis spectrophotometric method
T4 sequence (P00374 whole entry): T3 sequence (whole entry)

[11] = biological target: T2, Thioredoxin reductase 1, cytoplasmic (Homo sapiens); assay: Inhibition of thioredoxin reductase in human HCT116 cell lysate using thioredoxin as substrate after 16 hrs by end point insulin assay method; method in brief: as §2

| Structure (SMILES) | IC50 [1] | inhibition [2] | IC50 [3] | inhibition [4] | inhibition [5] | inhibition [6] | Activity (HCT-116 [7]) | GI50 (MCF7) | LC50 (concentration killing 50% of cells present at T0) (MCF7) | GI50 (HCT-116 [8]) | CC50 (HCT-116 [8]; read-out: LC50 (the source's name)) | inhibition [9] | Activity (HCT-116 [10]) | IC50 (Dihydrofolate reductase) | inhibition [11] |
| --- | --- | --- | --- | --- | --- | --- | --- | --- | --- | --- | --- | --- | --- | --- | --- |
| O=C(/C=C/c1ccccc1)c1ccccc1 [CHALCONE] | 46.4 µM | Active | 26.7 µM | inactive | inactive |  |  |  |  |  |  |  |  |  |  |
| Cl.NC1=NC2(CCCC2)N(OCCCOc2cccc(C(=O)/C=C/c3ccccc3)c2)C(N)=N1 | 7.5 µM |  | 4.6 µM |  | inactive | Dose-dependent effect | Active | 0.08 µM | 11.2 µM | 0.026 µM | 14.1 µM | Active | Non-Toxic | 0.0061 µM | Dose-dependent effect |
